Publication PMC7231760 (International Journal of Nanomedicine, 2020)

What was measured:
[1] = target: HCV NS3 helicase (Hepatitis C virus genotype 1a, UniProt P27958); assay: Anti-HCV NS3 helicase assay; assay type: biochemical
Summary of the method: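 Test samples were dissolved in DMSO; thioflavin S or 0.8% DMSO served as controls. ATP was added from a 5 mM solution. Fluorescence was read at t0 and after 1 h at 25°C. Ratio_RFU = RFU_t60/RFU_t0, and percent inhibition was calculated.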

[2] = target: HCV NS3 protease (Hepatitis C virus, UniProt P27958); assay: Anti-HCV NS3 protease assay; assay type: biochemical; details: SNPs of total extract and petroleum ether fraction, controls (Table 2)
Chain of HCV NS3 protease (P27958 1027-1657): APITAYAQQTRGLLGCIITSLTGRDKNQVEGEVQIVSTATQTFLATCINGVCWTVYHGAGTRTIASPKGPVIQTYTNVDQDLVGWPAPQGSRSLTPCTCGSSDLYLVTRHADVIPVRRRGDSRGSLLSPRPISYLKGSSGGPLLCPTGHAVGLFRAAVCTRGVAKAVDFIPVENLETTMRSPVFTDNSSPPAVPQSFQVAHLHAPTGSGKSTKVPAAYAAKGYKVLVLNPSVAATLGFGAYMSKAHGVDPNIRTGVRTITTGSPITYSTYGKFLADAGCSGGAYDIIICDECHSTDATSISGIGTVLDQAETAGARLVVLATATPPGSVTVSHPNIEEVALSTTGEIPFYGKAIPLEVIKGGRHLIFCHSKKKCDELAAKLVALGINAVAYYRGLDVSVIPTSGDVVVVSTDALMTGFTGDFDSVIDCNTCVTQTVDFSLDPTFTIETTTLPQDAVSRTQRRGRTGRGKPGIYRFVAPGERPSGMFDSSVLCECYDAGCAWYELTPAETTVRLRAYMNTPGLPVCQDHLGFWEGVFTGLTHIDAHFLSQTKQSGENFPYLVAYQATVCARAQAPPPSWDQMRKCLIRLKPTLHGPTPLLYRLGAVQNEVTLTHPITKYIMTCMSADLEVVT

Chain of HCV NS3 helicase (P27958 1192-1657 limits assumed): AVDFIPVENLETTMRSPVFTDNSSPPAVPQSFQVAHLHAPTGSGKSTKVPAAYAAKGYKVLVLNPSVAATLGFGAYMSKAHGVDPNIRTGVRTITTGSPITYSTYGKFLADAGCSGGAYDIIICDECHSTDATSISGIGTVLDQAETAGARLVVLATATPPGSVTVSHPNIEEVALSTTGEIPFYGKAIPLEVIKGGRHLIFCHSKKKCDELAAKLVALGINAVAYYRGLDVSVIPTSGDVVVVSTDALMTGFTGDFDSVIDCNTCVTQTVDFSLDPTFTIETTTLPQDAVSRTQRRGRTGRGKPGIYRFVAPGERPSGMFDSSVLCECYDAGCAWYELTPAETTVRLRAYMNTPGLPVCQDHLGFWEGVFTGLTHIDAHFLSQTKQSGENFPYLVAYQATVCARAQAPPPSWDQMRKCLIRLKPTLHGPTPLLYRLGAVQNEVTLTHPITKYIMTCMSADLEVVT

| SMILES | IC50 [1] [µM] | IC50 NS3 Helicase ([1]; SNPs of total extract and petroleum ether fraction, controls (Table 2)) [µg/mL] | IC50 NS3 Protease [2] [µg/mL] |
| --- | --- | --- | --- |
| NC(=O)c1ncn([C@@H]2O[C@H](CO)[C@@H](O)[C@H]2O)n1 [Ribavirin] | 19.1 |  |  |
| O=[N+]([O-])[O-].[Ag+] [AgNO3] |  | 77.72 ± 4.57 | 52.67 ± 0.33 |
